Tests used:
[1] = target: T1, Opioid receptor (Mus musculus) (UniProt P42866+P32300+P33534); test: Opioid receptors antagonist potency in reversing the effects of Met5E was determined in mouse isolated vas deferens; assay type: functional, tissue-based
Summary of the method: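 Electrically stimulated mouse isolated vas deferens. Antagonism is measured against agonist-induced effects, with Met⁵-enkephalin as the δ agonist. Antagonist potency is expressed as pA₂.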

[2] = target: T1, Opioid receptor (Mus musculus); test: Opioid receptors antagonist potency in reversing the effects of normorphine was determined in mouse isolated vas deferens; assay type: functional, tissue-based
Opioid receptor [3] = target: T2, Opioid receptor (Mus musculus, UniProt P42866+P32300+P33534); test: Concentration required to inhibit the stereospecific [3H]diprenorphine binding Opioid receptors in the absence of sodium(Na+) was determined in mouse isolated vas deferens; assay type: protein assay
Opioid receptor [4] = target: T2, Opioid receptor; test: Concentration required to inhibit the stereospecific [3H]diprenorphine binding Opioid receptors in the presence of sodium(Na+) was determined in mouse isolated vas deferens; assay type: protein assay

T1 sequence (P32300 whole entry, looked up): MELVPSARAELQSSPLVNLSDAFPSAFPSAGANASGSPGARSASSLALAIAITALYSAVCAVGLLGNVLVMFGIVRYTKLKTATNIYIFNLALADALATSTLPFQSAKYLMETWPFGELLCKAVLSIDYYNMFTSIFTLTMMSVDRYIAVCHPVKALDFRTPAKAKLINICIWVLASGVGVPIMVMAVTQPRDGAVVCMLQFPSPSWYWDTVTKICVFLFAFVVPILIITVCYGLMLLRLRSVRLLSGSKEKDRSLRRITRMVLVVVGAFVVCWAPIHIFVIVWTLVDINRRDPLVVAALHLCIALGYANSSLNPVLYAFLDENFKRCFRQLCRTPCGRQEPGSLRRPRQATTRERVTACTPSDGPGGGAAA
T1 sequence (P33534 whole entry, looked up): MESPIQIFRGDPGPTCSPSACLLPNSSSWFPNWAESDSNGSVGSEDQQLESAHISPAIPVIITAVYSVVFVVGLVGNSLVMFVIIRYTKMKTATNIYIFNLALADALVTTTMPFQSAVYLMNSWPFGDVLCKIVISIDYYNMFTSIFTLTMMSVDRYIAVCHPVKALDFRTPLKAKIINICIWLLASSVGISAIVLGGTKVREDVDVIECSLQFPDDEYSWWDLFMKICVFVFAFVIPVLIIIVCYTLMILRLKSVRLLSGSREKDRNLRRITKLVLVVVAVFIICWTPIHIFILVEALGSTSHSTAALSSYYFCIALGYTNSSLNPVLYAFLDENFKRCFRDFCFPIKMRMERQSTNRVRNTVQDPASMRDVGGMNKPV
T1 sequence (P42866 whole entry, looked up): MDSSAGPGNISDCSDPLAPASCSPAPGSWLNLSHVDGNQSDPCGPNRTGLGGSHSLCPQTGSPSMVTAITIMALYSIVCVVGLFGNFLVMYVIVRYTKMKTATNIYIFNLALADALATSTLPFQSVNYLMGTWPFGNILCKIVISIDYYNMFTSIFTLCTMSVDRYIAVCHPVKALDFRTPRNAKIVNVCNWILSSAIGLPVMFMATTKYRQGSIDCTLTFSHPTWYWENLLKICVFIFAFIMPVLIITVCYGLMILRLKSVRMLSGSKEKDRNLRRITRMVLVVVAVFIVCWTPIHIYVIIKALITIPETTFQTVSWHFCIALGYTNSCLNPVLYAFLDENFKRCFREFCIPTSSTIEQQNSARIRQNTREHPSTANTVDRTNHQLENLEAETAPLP

Row | Compound | Concentration [1] [µM] | Concentration [2] [nM] | IC50 (Opioid receptor [3]) [µM] | IC50 (Opioid receptor [4]) [µM]
1 | C=CC[N+]1(C)CC[C@]23c4c5ccc(O)c4O[C@H]2[C@@H](O)C=CC3[C@H]1C5 (stereo in doubt; B) | 4.92 | 59.2 | – | –
2 | C=CCN1CC[C@]23c4c5ccc(O)c4O[C@H]2[C@@H](O)C=C[C@H]3[C@H]1C5 | 0.286 | 22.4 | – | –
3 | C=CC[N+]1(C)CC[C@]23c4c5ccc(O)c4O[C@H]2[C@@H](O)C=CC3[C@H]1C5.[I-] (stereo in doubt; A) | – | – | 8.5 | 11.5
4 | C=CC[N+]1(C)CC[C@]23c4c5ccc(O)c4O[C@H]2[C@@H](O)C=CC3[C@H]1C5 (stereo in doubt; A) | > 22 | 1250 | – | –
5 | C=CC[N+]1(C)CC[C@]23c4c5ccc(O)c4O[C@H]2[C@@H](O)C=CC3[C@H]1C5.[I-] (stereo in doubt; B) | – | – | 0.44 | 0.51

From ChEMBL document CHEMBL1122178, “N-Methylnalorphine: definition of N-allyl conformation for antagonism at the opiate receptor” (J Med Chem, 1982)
